Assay: Toxicity liver stage against HepG2, at 10uM
Format: cell-based
Design: test concentration 10 uM, cell line HepG2-A16-CD81EGFP
Settings: human, HepG2-A16-CD81EGFP cells; read-out: INHIBITION
Procedure, shortened: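 Uninfected HepG2-A16-CD81EGFP cells, 3 × 10^3 per well, 1536-well, plated on prespotted compound at 10 μM final, parasite-free screening media added to match infected plates; puromycin 10 μM positive, DMSO 0.5% negative; run in parallel with 48 h PbLuc assay at 37 °C, 5% CO2; viability by CellTiter-Glo luminescence, normalized to controls.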

SMILES | cytotoxicity at 10 µM [%]
O=C(Nc1ccc(Cl)cc1C(=O)NCCN1CCOCC1)c1ccco1 | -4.62
Cc1cccc(N2CCN(Cc3nc(CC4CC4)no3)CC2)n1 | -10.1
Cc1ccc2nc3n(c2c1)[C@@H](CNC(=O)c1ccncc1)COC3 | -3.61
CC(C)NC(=O)c1nc(COc2ccc3c(c2)OCO3)no1 | -1.11
Cc1cccc(NC(=O)C2(n3cnnn3)CCCCC2)n1 | -1.05
CCC(CNC(C)=O)(OC)c1ccccc1 (stereo unspecified) | 1.97
CSc1nc2cc(C)n(CC(=O)N3CCCC3)c2c(=O)n1CC(C)C | 3.64
CCCn1[nH]c(CNc2ccccc2)nc1=O | 9.98
COCCNC(=O)c1cc2c(s1)CCN2C(=O)c1ccccc1 | -12.9
CCn1ccc(CNC(=O)c2cc(OC)cc(OC)c2)n1 | 8.66
CN(C)C(=O)CN1CCCC(c2nccnc2-c2cccc(Cl)c2)C1 (stereo unspecified) | 4.21
Cc1nc2cc(C3CCOCC3)nn2c(NCC2COCCO2)c1C (stereo unspecified) | 0.135
Cc1noc(C)c1-c1cccc(C2CCN(S(=O)(=O)N(C)C)CC2)n1 | 8.18
Cc1cnc(-c2nc(C3CCN(Cc4ccccc4Cl)CC3)no2)cn1 | -5.85
Cc1csc2c(C3CCN(C(=O)Cn4cncn4)CC3)nc(C)n12 | 6.28
CC(=O)N1CCCCC[C@@H]2[C@@H]1[C@H](c1cccc(F)c1)CN2CCC(N)=O | -1.08
COc1ccc(C2CNCCN2C(=O)c2nccc3ccccc23)cc1 (stereo unspecified) | 4.1
COC(=O)[C@H]1CN(C(=O)c2cscn2)C[C@@H]1c1ccc(F)cc1 | -26.3
Cc1cc(CN2CCC(C3Nc4ccccc4S(=O)(=O)N3)CC2)oc1C (stereo unspecified) | 4.22
Cn1nc(C2CN(C(=O)c3cccnc3)C2)c2nccnc21 | -21.7
O=C(CCc1ccccc1)N1CCCC(c2n[nH]c3nccnc23)C1 (stereo unspecified) | 20.9
CNC(=O)C1(c2cnccn2)CCCN1C(=O)c1cccnc1OC (stereo unspecified) | -8.55
COCC(=O)N1CCN(c2cc(C)nc(C3CCCN3C(C)=O)c2)CC1 (stereo unspecified) | 1.86

SMILES | cytotoxicity at 10 µM [%]
O=C(COc1cccc(F)c1)N1C[C@@H](O)[C@H](N2CCOCC2)C1 | 6.02
COc1cc2nc3n(c(=O)c2cc1OC)CCN(C(=O)C(C)(C)C)CC3 | -13.5
OC1CCN(Cc2c(-c3ccco3)[nH]c3ncccc23)CC1 | -1.58
CCc1cc(C(=O)N2CCc3nc4c(C)csc4c(=O)n3CC2)on1 | -14.9
CN(c1ccncn1)C1CC2(CCN(C(=O)c3cncs3)C2)C1 (stereo unspecified) | -8.13
O=C(c1ccncc1)N1CCC(O)(Cn2ccc3ccncc32)CC1 | 1.93
COc1ccccc1-c1nc(C(=O)N2CCOCC2)n2ccncc12 | 11.9
CS(=O)(=O)N1CC2(CCN(C3CCCCC3)CC2)Cc2ccccc21 | 4.92
CC(=O)N1CCCN(Cc2ccon2)c2ccccc21 | 0.616
CCN(CC)S(=O)(=O)NC(C)C(=O)N(C)C (stereo unspecified) | 9.55
O=C(c1ccc2[nH]cnc2c1)N1CCC(COc2ccccn2)CC1 | -2.91
CC(C)(C(=O)NCCCc1nc2ccccc2[nH]1)n1cc(Cl)cn1 | 4.05
CC(C)C1CCC(N2CCN(CCS(C)(=O)=O)CC2)CC1 (stereo unspecified) | 7.23
O=C1CSCN1CC(=O)N1CCCC1c1nc2ccccc2s1 (stereo unspecified) | -12.7
COc1ccc(C(CC(=O)O)NC(=O)c2cc(C)on2)cc1 (stereo unspecified) | 5.12
COc1cccc(S(=O)(=O)CCN2CCCC2c2ccc[nH]2)c1 (stereo unspecified) | -3.89
O=C(c1ccccc1F)N1CCN(CCCn2cncn2)CC1 | 2.99
Cc1cc(CC(=O)NCC(O)c2ccc(OC(F)F)cc2)n[nH]1 (stereo unspecified) | -0.988
CNS(=O)(=O)c1cccc(C(C)NCc2ccncc2)c1 (stereo unspecified) | -2.53
CC1CCN(C(CNC(=O)Cn2cccn2)c2cccs2)CC1 (stereo unspecified) | -16
O=C(O)c1ccn(-c2ccccc2NS(=O)(=O)c2cccc(Cl)c2F)n1 | -3.36
Cc1ccc(C2COCCN2C(=O)c2cccc(N(C)C)c2)o1 (stereo unspecified) | 8.99
Cc1nc(CN2CCC(CNC(=O)NCCC3CCC3)CC2)oc1C | -0.5

SMILES | cytotoxicity at 10 µM [%]
Cc1ccn(-c2ccccc2NCc2cccnc2)n1 | 0.508
Cc1cc(C)n(C2CN(CC(=O)N(C)Cc3cnn(C)c3)C2)n1 | -5.85
NC(=O)C(CNC(=O)Cc1ccsc1)Cc1ccc(F)cc1 (stereo unspecified) | 9.21
CCn1cc(NC(=O)NC(CO)Cc2c[nH]c3ccccc23)cn1 (stereo unspecified) | -7.03
Cc1cc(C)c(CNC(=O)C2COc3ccccc3C2)c(=O)[nH]1 (stereo unspecified) | -0.102
CNC(=O)CN1CCC(OCC2CCCO2)CC1 (stereo unspecified) | 1.99
Cn1cnc2c1CCN(CCOc1ccc3c(c1)CCC(=O)N3)C2 | -4.48
Cc1cncc(C(=O)N2CCCCC2c2nc[nH]n2)c1 (stereo unspecified) | -0.229
Cn1c(CCNc2nccnc2C#N)nc2cc(Cl)ccc21 | -6
COCC(C)(CCO)NC(=O)Nc1cccc(Br)c1C (stereo unspecified) | 10.5
CC(C)CN1Cc2cccc(NC(=O)Cc3ccon3)c2C1 | 4.86
CS(=O)(=O)CCOCCNc1cncc(Br)c1 | 1.83
Cc1cc(CC(=O)NC2CCCN(Cc3ccccc3)C2=O)n[nH]1 (stereo unspecified) | 3.5
O=C(N1CCC(O)(C(F)(F)F)C1)C1(c2ccc(Cl)cc2)CC1 (stereo unspecified) | 9.64
CCc1nc(CN2CCN(C(=O)COCc3ccccc3)CC2)no1 | 2.41
Cn1cnc(S(=O)(=O)N2CCN(Cc3ccco3)CC2)c1Cl | -3.85
COC[C@@]12CCC[C@@H]1CN(C(=O)COC1CCCC1)C2 | 4.35
CO[C@H]1CC[C@H]2[C@H]1OCCN2C(=O)CC1=CCCCC1 | 5.28
O=C(CC(F)(F)F)N1CCc2onc(Cn3cccn3)c2C1 | 0.635
CS(=O)(=O)N[C@@H]1CCO[C@]2(CCN(C(=O)c3cnccn3)C2)C1 | 1.98
O=C(c1cn(CCN2CCCCC2)nn1)N1CCCCO1 | -4.55
COc1ccc(/C=C/CN2CCCC3(C2)CN(C)C(=O)O3)cc1 (stereo unspecified) | -2.67
CCC[C@@H]1CN(C(=O)c2c(F)ccc(OC)c2F)C[C@H]1C(=O)O | 0.542

SMILES | cytotoxicity at 10 µM [%]
CN1CCC(N(CCc2ccccc2)C(=O)c2cc[nH]c2)CC1 | -1.14
Cc1ncc(C)c(N2Cc3cnn(Cc4ccc(F)cc4)c3C2)n1 | 3.3
O=c1cc(N2CCNCC2)cnn1CCc1ccc(F)cc1 | -8.76
Cc1cccc(-n2nc(CC(C)C)nc2CCCC(N)=O)c1 | 3.4
OC(CNc1ccncn1)CN1CCCCCC1 (stereo unspecified) | -0.271
CN(C)C(C(=O)N1CCSCC1)c1ccccc1F (stereo unspecified) | 0.32
Cc1nn(C)c2nc(N(Cc3ccccc3)CC3CCCO3)sc12 (stereo unspecified) | 8.15
COCCN1CCN(C(=O)c2ccc(COC)o2)[C@H]2CS(=O)(=O)C[C@H]21 | -6.15
N#Cc1cccc(N2CCOC3(CNCCOC3)C2)n1 (stereo unspecified) | 2.61
CC(C)c1nccc(CN2CCC(O)(CN3CCCCC3)C2)n1 (stereo unspecified) | -1.95
CC(C)c1cc(N(C)Cc2cc(C3CC3)on2)n2nccc2n1 | 4.28
CO[C@@]1(C)C[C@@H](O)C12CCN(C(=O)C1(c3ccccc3F)CC1)CC2 | 3.47
CCC(NC(=O)C(C)(C)C)c1ccccc1C (stereo unspecified) | 2.3
NC1CCCN(C(=O)c2csc(-c3ccc(C(F)(F)F)cc3)n2)CC1 (stereo unspecified) | -15.1
Cc1nc(N[C@H]2COC[C@@H]2N2CCCC2)c2cnn(C)c2n1 | -1.42
COc1ccc(C(C(=O)O)N2CCCN(C3CCCCC3)CC2)cn1 (stereo unspecified) | 13.3
Cc1cnccc1CN1C[C@@H](O)[C@H](Oc2cccc(F)c2)C1 | 2.21
Cc1ccccc1-c1cncc(C2CCN(C(C)C)CC2)n1 | 1.2
CC(NC(=O)NCCCn1cncn1)c1ccncc1 (stereo unspecified) | -15.9
Cc1cccc(OCCN2CCN(Cc3cnn(CCO)c3)CC2)c1 | -5.16
O=C(O)c1ccc(F)c(S(=O)(=O)N2CCOc3ccccc32)c1 | -4.28
CC(C)n1ccnc1CN1CCCN(C(=O)c2ncccc2O)CC1 | -3.45
CC(C)Cc1noc(CN2CCN(S(C)(=O)=O)CC2)n1 | 5.51

SMILES | cytotoxicity at 10 µM [%]
CNS(=O)(=O)c1ccc(C(=O)NCCNc2ncccn2)cc1 | -5.95
Cc1nn(C)c(Cl)c1C1CCCN1C(=O)c1ccc2c(c1)OCO2 (stereo unspecified) | -2.9
CC(C)c1noc(CCC(=O)NCC2CCS(=O)(=O)C2)n1 (stereo unspecified) | 5.7
CN(C)CC1CN(Cc2coc(-c3cccs3)n2)CCO1 (stereo unspecified) | 4.48
CNc1snc(C)c1C(=O)N1CCCC(n2nc(C)cc2C)C1 (stereo unspecified) | -2.74
CC(C)(C)SCCCC(=O)N1CCC(Nc2cccnn2)CC1 | -8.26
CCn1cc(NC(=O)NCc2ccc3c(c2)OCCO3)cn1 | -7.71
CN1CCCc2cc(-c3cncn3CCNC3CCS(=O)(=O)C3)ccc21 (stereo unspecified) | -2.42
Cc1ccc(C(CCNCCCN(C)C)C2CCOC(C)(C)C2)cc1 (stereo unspecified) | -3.32
Cc1cccc(CN2CC[C@H]3OCC[C@@]3(C(=O)N3CCCO3)C2)n1 | 0.886
Cn1cnc2c(N3CCCC3)nc(C3CCNCC3)cc21 | -9.74
O=C(NCC1CC1)[C@H]1C[C@H]2OCC[C@H]2N(CCc2ccccc2)C1 | 3.86
c1cnc2c(c1)cc(C1CCOCC1)n2CCN1CCOCC1 | 0.487
O=C(c1cnccn1)N1CCc2ncnc(-c3cccnc3)c2CC1 | -3.8
O=C1NC2(CCN(Cc3ccoc3)CC2)CC1c1ccncc1 (stereo unspecified) | 6.05
c1cnc(N2C[C@H]3CN(CC4CCOC4)C[C@H]3C2)nc1 (stereo partly specified) | -5.09
Cc1ccc2c(n1)N(Cc1cccnc1)CCN(C(=O)C1CCC1)C2 | 13.7
CCc1ncnc2c1CCN(CCOC)CC2 | 5.19
O=C(Nc1ccccc1)N1C[C@@H]2CC[C@H]1CN(Cc1ccccc1)C2 | 1.93
